Screens (PubChem BioAssay)
Compounds with a hit are over-represented: about 5.8% of the library has one in this group of screens.
IDH1 R132H inh: inhibitors of IDH1 R132H reductase, primary screen, biochemical, plate reader, single point. Isocitrate dehydrogenase [NADP] cytoplasmic (Homo sapiens), O75874. diaphorase/resazurin fluorescence, 60 min. inhibition, % at 10 µM. 0.18% of 70,000 active; in the data active = inhibition above about 34%; inconclusive = no clear call, values can overlap the other calls; inactive = below about 11%
Target sequence (O75874 whole entry R132H): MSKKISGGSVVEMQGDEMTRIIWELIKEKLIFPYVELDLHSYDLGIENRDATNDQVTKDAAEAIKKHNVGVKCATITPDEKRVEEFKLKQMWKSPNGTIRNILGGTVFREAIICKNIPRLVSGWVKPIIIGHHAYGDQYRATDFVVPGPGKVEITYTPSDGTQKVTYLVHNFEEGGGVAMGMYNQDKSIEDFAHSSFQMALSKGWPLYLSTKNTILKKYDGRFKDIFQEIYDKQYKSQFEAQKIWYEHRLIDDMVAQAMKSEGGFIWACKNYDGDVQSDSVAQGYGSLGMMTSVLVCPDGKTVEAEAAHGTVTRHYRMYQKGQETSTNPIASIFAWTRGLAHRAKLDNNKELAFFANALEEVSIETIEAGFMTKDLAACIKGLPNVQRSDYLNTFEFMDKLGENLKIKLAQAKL
Pf Dd2 growth: P. falciparum Dd2 growth inhibitors, primary screen, SYBR Green fluorescence, single dose replicates; AID 1159554, 2015; activity change, % at 10 µM; 72 h; hits give low values; 2.3% of 94,000 active; in the data active = activity change below about -80%; inconclusive = no clear call, values can overlap the other calls
T cruzi growth-1: T. cruzi intracellular proliferation inhibitors, primary screen, cell-based, beta-gal Tulahuen parasites, NIH3T3 host, luminescence; T. cruzi beta-gal in NIH3T3, GalScreen luminescence, 90 h; inhibition, % at 8.34 µM; 5.9% of 77,000 active; AID 624255, 2012;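 active = mean inhibition above about 93%, with at least 55% of replicates each passing it, limit read from the data, passing the limit was not always enough; inconclusive = only one of those two conditions holds; inactive = neither condition holds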
KDM4C inh: inhibitors of GASC-1 (KDM4C) histone demethylase, primary screen, biochemical, single concentration HTS; inhibition, % at 12.5 µM; 0.15% of 96,000 active; Lysine-specific demethylase 4C (Homo sapiens), Q9H3R0; GST-KDM4C 2-372, H3K9me3 peptide, LANCE TR-FRET;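 active = mean replicate inhibition above about 25%, with at least 55% of replicates also reaching it, limit read from the data, passing the limit was not always enough; inconclusive = only one of those two conditions met; inactive = neither condition met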
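Material: N-terminal GST-fused human GASC-1 (KDM4C) fragment, residues 2-372. Input: 10 nM enzyme. Incubation: enzyme reaction 30 min, then detection 60 min, both room temperature. Doses: one test concentration per compound. Read-out basis: inhibition from TR-FRET ratio decrease. Detection: LANCE TR-FRET, excitation 340 nm, emissions 618 and 671 nm.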
T cruzi growth-2: T. cruzi intracellular proliferation inhibitors, confirmation, cell-based, NIH3T3 host, beta-gal parasite, luminescence, cherry-pick; shares compounds with T cruzi growth-1; T. cruzi beta-gal in NIH3T3, GalScreen luminescence, 90 h; inhibition, % at 8.35 µM; 72% of 5,600 active;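 active = mean replicate inhibition above about 95% and at least 55% of replicates individually reaching it, limit read from the data; inconclusive = only one of the two criteria is met; inactive = neither criterion is met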
T cruzi growth-3: inhibitors of intracellular T. cruzi replication, confirmation, NIH3T3 host cells, beta-gal parasites, cherry-pick, set 2; T. cruzi beta-gal in NIH3T3, GalScreen luminescence, 90 h; 21% of 5,600 active; inhibition, % at 2.09 µM; shares compounds with T cruzi growth-1;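 active = mean inhibition above about 95%, with at least 55% of replicates also reaching it, limit read from the data; inconclusive = meets just one of the two conditions; inactive = meets neither condition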
NIH3T3 tox: cytotoxicity in mouse NIH/3T3 fibroblasts, confirmation, cytotoxicity control for T. cruzi proliferation inhibitor project, cell-based, cherry-pick, single point. shares compounds with T cruzi growth-1. NIH/3T3 viability, CellTiter-Glo ATP luminescence, 90 h. cytotoxicity (signal decrease), % at 8.35 µM. 14% of 5,600 active;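 active = mean signal decrease across replicates above about 35% based on untreated-well scatter, with enough replicates individually passing, limit read from the data; inconclusive = no rule stated though some were filed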
NIH3T3 tox 2: NIH/3T3 fibroblast cytotoxicity, confirmation, cytotoxicity control, cell-based, cherry-pick, single point, set 2; 56% of 5,600 active; shares compounds with T cruzi growth-1; NIH/3T3 viability, CellTiter-Glo ATP luminescence, 90 h; inhibition, % at 24.9 µM; AID 651744, 2012;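 active = mean loss of cell viability signal at or above a set limit, and enough replicates individually reaching it; inconclusive = meets only the mean limit or only the replicate share; inactive = meets neither condition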
Numbers stand for hits.

Screening CO[C@@H]1CN(C)C(=O)c2cc(NC(=O)NC(C)C)ccc2OC[C@H](C)N(Cc2cncnc2)C[C@H]1C returned Pf Dd2 growth inactive, T cruzi growth-1 inactive and KDM4C inh inactive.
Screening CCCC#Cc1ccc2c(c1)O[C@H](CN(C)Cc1cccnc1)[C@@H](C)CN([C@@H](C)CO)S2(=O)=O returned IDH1 R132H inh inactive, Pf Dd2 growth inactive, T cruzi growth-1 128, KDM4C inh inactive, T cruzi growth-2 102, T cruzi growth-3 104, NIH3T3 tox 43 and NIH3T3 tox 2 104.
Screening C[C@@H]1CN([C@H](C)CO)S(=O)(=O)c2ccc(C#Cc3ccccn3)cc2O[C@H]1CN(C)Cc1ccccc1 returned IDH1 R132H inh inactive, Pf Dd2 growth inactive, T cruzi growth-1 106, KDM4C inh inactive, T cruzi growth-2 104, T cruzi growth-3 inactive, NIH3T3 tox inactive and NIH3T3 tox 2 99.
C[C@H](CO)N1C[C@H](C)[C@H](CN(C)Cc2cccnc2)Oc2cc(C#CCN(C)C)ccc2S1(=O)=O was read as IDH1 R132H inh inactive, Pf Dd2 growth inactive, T cruzi growth-1 91, KDM4C inh inactive, T cruzi growth-2 95, T cruzi growth-3 inactive, NIH3T3 tox inactive and NIH3T3 tox 2 inconclusive.
COc1ccc(NC(=O)Nc2ccc3c(c2)C(=O)N([C@H](C)CO)C[C@@H](C)[C@@H](CN(C)S(=O)(=O)c2ccc(C)cc2)OCCCC[C@H](C)O3)cc1 was read as Pf Dd2 growth inactive, T cruzi growth-1 inactive and KDM4C inh inactive.
Screening COc1ccc(S(=O)(=O)N(C)C[C@H]2Oc3cc(C4=CCCC4)ccc3S(=O)(=O)N([C@@H](C)CO)C[C@H]2C)cc1 returned IDH1 R132H inh inactive, Pf Dd2 growth inactive, T cruzi growth-1 122, KDM4C inh inactive, T cruzi growth-2 101, T cruzi growth-3 105, NIH3T3 tox 45 and NIH3T3 tox 2 54.
`C[C@H](CO)N1C[C@H](C)[C@@H](CN(C)C(=O)Cc2ccccc2)Oc2ncc(C#Cc3ccccc3F)cc2C1=O` gave IDH1 R132H inh inactive, Pf Dd2 growth inactive, T cruzi growth-1 96.0, KDM4C inh inactive, T cruzi growth-2 108.4, T cruzi growth-3 inactive, NIH3T3 tox inactive and NIH3T3 tox 2 94.1.
C[C@H]1CN([C@@H](C)CO)C(=O)c2cc(NC(=O)CCN3CCOCC3)ccc2O[C@@H]1CN(C)Cc1ccc2c(c1)OCO2 was read as IDH1 R132H inh inactive, Pf Dd2 growth inactive, T cruzi growth-1 inactive and KDM4C inh inactive.
For CO[C@H]1CN(C)C(=O)c2ccc(NS(=O)(=O)c3ccc(Cl)cc3)cc2OC[C@@H](C)N(C(=O)NC(C)C)C[C@H]1C the results were IDH1 R132H inh inactive, Pf Dd2 growth inactive, T cruzi growth-1 inactive and KDM4C inh inactive.
For COCC(=O)N1[C@H](C#N)[C@H](c2ccc(C#Cc3ccccc3F)cc2)[C@@H]1CO the results were Pf Dd2 growth inactive, T cruzi growth-1 102, KDM4C inh inactive, T cruzi growth-2 103, T cruzi growth-3 inactive, NIH3T3 tox inactive and NIH3T3 tox 2 inconclusive.
`CO[C@H](CN(C)S(=O)(=O)c1cccc(Cl)c1)[C@H](C)CN([C@@H](C)CO)S(=O)(=O)c1cccc(Cl)c1` gave IDH1 R132H inh inactive, Pf Dd2 growth inactive, T cruzi growth-1 99.3, KDM4C inh inactive, T cruzi growth-2 109.7, T cruzi growth-3 inactive, NIH3T3 tox 49.3 and NIH3T3 tox 2 57.7.
COc1ccc(NC(=O)N2[C@@H]3CNC[C@H]2C3c2ccc(-c3ccc(OC)cc3)cc2)cc1 (stereo partly specified) was read as Pf Dd2 growth inactive and KDM4C inh inactive.
COCCN(C[C@@H]1N[C@@H](CO)[C@@H]1c1ccc(-c2cccnc2)cc1)C(C)=O was read as Pf Dd2 growth inactive, T cruzi growth-1 inactive and KDM4C inh inactive.
CC(C)NC(=O)Nc1ccc2c(c1)C(=O)N([C@H](C)CO)C[C@@H](C)[C@H](CN(C)C(=O)NC1CCCCC1)OCCCC[C@@H](C)O2 was read as Pf Dd2 growth inactive, T cruzi growth-1 96, KDM4C inh inactive, T cruzi growth-2 inactive, T cruzi growth-3 inactive, NIH3T3 tox inactive and NIH3T3 tox 2 inactive.
OC[C@H]1[C@@H](c2ccc(C#Cc3ccccc3F)cc2)[C@@H]2CN(CC3CCOCC3)CCCCN12 was read as Pf Dd2 growth inactive, T cruzi growth-1 inactive and KDM4C inh inactive.
CNC[C@@H]1Oc2cc(C#Cc3ccncc3)ccc2S(=O)(=O)N([C@@H](C)CO)C[C@@H]1C was read as IDH1 R132H inh inactive, Pf Dd2 growth inactive and KDM4C inh inactive.
O=C(c1c[nH]c2ccccc12)C(O)C(c1ccccc1)N1CCCCC1 (stereo unspecified) was read as IDH1 R132H inh inactive.
O=C(C[C@@H]1CC[C@H]2[C@@H](COC[C@H](O)CN2Cc2ccncc2)O1)NCC1CC1 was read as Pf Dd2 growth inactive, T cruzi growth-1 inactive and KDM4C inh inactive.
`Cc1ccc(S(=O)(=O)Nc2ccc3c(c2)C(=O)N([C@@H](C)CO)C[C@@H](C)[C@H](CN(C)C(=O)Nc2cccc4ccccc24)OCCCC[C@@H](C)O3)cc1` gave IDH1 R132H inh inactive, Pf Dd2 growth inactive, T cruzi growth-1 103, KDM4C inh inactive, T cruzi growth-2 109, T cruzi growth-3 inactive, NIH3T3 tox inactive and NIH3T3 tox 2 inactive.
